Rows were chosen to be rich in hits. Some 2.7% of all compounds tested hit in one or more screens of this group.
NTR1 agonist: agonists of human NTR1, primary screen, imaging, U2OS cells, beta-arrestin-GFP, high content. Neurotensin receptor type 1 (Homo sapiens), P30989. NTR1-U2OS beta-arrestin-GFP spot imaging, agonist mode. activation, % at 20 µM. 330,000 tested, 0.17% active. AID 493036, 2011;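 active = activation at or above 40% of the spot to cytoplasm intensity ratio, with at least 20 cells analyzed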;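 note: 0% = DMSO without peptide and 100% = 100 nM NTR1 peptide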
Lipid droplet: inhibitors of hepatocyte lipid droplet formation, primary screen, imaging, high-throughput imaging, BODIPY stain; AML12 mouse hepatocytes, oleate lipid droplets; 240,000 tested, 0.4% active; inhibition, % at 6.5 µM;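 active = lipid droplet intensity inhibited by at least 50%, with more than 500 cells counted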
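Assay system: AML12 hepatocytes (mouse); Probe or stimulus: oleic acid at 100 µM to induce lipid droplet formation; Dosing: compound at 6.5 µM only; Schedule: compound with oleate, overnight; Detection: fluorescence imaging, 20x objective, two fields per well; Measure: % inhibition of lipid droplet signal.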
PREPL inh: PREPL enzyme inhibitors, primary screen, biochemical, fluorescence polarization | 320,000 tested, 0.68% active | AID 2751, 2010 | inhibition, % at 5.96 µM | Prolyl endopeptidase-like (Homo sapiens), Q4J6C6 | recombinant PREPL, fluorescence polarization activity-based probe; in the data active = inhibition above about 43%;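 note: 0% = enzyme with DMSO and 100% = wells lacking enzyme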
MC4R antag cAMP: MC4R antagonists of cAMP signaling, primary screen, cell-based, TR-FRET, antagonist arm of biased-ligand search. Melanocortin receptor 4 (Homo sapiens), P32245. MC4R-expressing cells, MTII-stimulated cAMP, LANCE TR-FRET. inhibition, % at 6.5 µM. 360,000 tested, 0.48% active;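 active = inhibition above its plate's cutoff, the mean of tested wells on that plate plus 3 SD, cut at about 29% in these data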;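 note: 0% = Melanotan II alone and 100% = Melanotan II plus saturating MCL0020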
Target sequence (P32245 whole entry, looked up): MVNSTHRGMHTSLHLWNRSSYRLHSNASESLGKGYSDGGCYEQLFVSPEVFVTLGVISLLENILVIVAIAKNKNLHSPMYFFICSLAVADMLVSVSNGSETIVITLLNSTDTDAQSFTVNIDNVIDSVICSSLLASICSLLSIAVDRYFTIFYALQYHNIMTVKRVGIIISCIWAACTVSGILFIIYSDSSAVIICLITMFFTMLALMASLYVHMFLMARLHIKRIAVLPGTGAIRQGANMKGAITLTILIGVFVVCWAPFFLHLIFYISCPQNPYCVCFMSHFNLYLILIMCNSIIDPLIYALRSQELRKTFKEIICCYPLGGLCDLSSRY
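Test system: U2OS cells stably expressing human melanocortin 4 receptor (MC4R); also added: Melanotan II challenge; compound: 6.5 µM single dose; timing: 30-min compound preincubation, 1-h Melanotan II challenge, 1-h detection, room temperature; signal: Eu-cAMP/anti-cAMP TR-FRET, emission 671 nm; repeats: one well per compound, no replicates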
m5-HT2A agonist: mouse Htr2a agonists via beta-arrestin recruitment, primary screen, cell-based, luminescence; 5-hydroxytryptamine receptor 2A (Mus musculus), P35363; CHO-K1 mHTR2A beta-arrestin complementation; percent of 30 µM serotonin response; activation, % at 7.6 µM; 360,000 tested, 0.66% active; AID 624169, 2012;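 active = activation above a run cutoff, the mean activation of all tested compounds plus 3 SD, cut at about 14% in these data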;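 note: 0% = plate median of compound wells and 100% = 30 µM serotonin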
MC4R barr agon: MC4R agonists recruiting beta-arrestin, primary screen, cell-based, luminescence, agonist arm of biased-ligand search; Melanocortin receptor 4 (Homo sapiens), P32245; 360,000 tested, 0.98% active; AID 540308, 2011; activation, % at 8.9 µM; U2OS MC4R beta-arrestin complementation; percent of melanotan II response, DMSO zero;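 active = activation above a per-plate cutoff, the mean activation of sample wells on that plate plus 3 SD, cut at about 8% in these data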
MC4R barr conf: MC4R beta-arrestin agonists, retest, confirmation, cell-based, luminescence, U2OS | shares compounds with MC4R barr agon | U2OS MC4R beta-arrestin recruitment; scaled DMSO 0%, Melanotan II 100% | activation, % at 8.9 µM | 2,400 tested, 31% active | AID 602192, 2012;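 active = mean activation across replicates above the hit cutoff set in the earlier primary screen, cut at about 8% in these data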
MOR DOR agonist: agonists of MOR-DOR heterodimerization, counter-screen for MC4R biased agonist project, cell-based, luminescence. U2OS PathHunter beta-arrestin, beta-gal luminescence; percent of deltorphin B response, DMSO zero. activation, % at 9.2 µM. AID 602194, 2012. shares compounds with MC4R barr agon. 2,400 tested, 5.8% active;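 active = mean activation across replicates exceeds the hit threshold derived in the earlier primary screen, cut at about 18% in these data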;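 note: 100% = deltorphin B at 0.9 µM final and 0% = DMSO alone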
* = called active by the depositor; / = no result shown.

SMILES	NTR1 agonist	Lipid droplet	PREPL inh	MC4R antag cAMP	m5-HT2A agonist	MC4R barr agon	MC4R barr conf	MOR DOR agonist
COc1cccc(-c2cnc3c(NC=O)cc(-c4cccc(C(=O)N(C)C)c4)cn23)c1	/	/	/	-11	9	31*	21*	1
CC(/C=C1\SC(=S)N(NC(=O)c2cccc(O)c2)C1=O)=C\c1ccccc1	7	-3	11	10	-2	9.8*	2	5
Cc1ccc(C)c(SCC(=O)OC/C(O)=C(\C#N)c2nc3ccccc3[nH]2)c1	/	-19	/	-10	8	17*	-1	12
Nc1ccc(-c2cc(NC=O)c3ncc(-c4cccc(C(F)(F)F)c4)n3c2)cn1	/	/	/	-18	2	11*	5	5
CC(=O)Nc1ccc(S(=O)(=O)N(C)CC(=O)OCC(=O)c2cc(C)n(-c3ccc4c(c3)OCO4)c2C)cc1	0	-20	13	8	0	-1	/	/
Cc1c(CCOC(=O)CC23CC4CC(CC(C)(C4)C2)C3)sc[n+]1CC(=O)c1ccccc1	28	6	26	-4	-5	9.8*	20*	5
O=C(Oc1ccc(-c2cnc3ccccc3n2)cc1)c1ccco1	0	/	35	-8	4	18*	-3	3
CC(=O)Nc1cc(-c2ccoc2)cn2c(-c3ccccc3)cnc12	/	/	/	12	-3	11*	15*	3
COc1cc(NC(=O)CSc2nc3ccccc3c(=O)n2C)ccc1NC(=O)c1ccco1	5	/	-7	20	-21	14*	0	17
O=C(CN1CCN(c2ncccn2)CC1)NCc1ccc2c(c1)OCO2	2	2	-4	6	10	-3	/	/
COc1ccc(-n2nc(C(=O)NCC(=O)N3CCCC(C)C3)c3ccccc3c2=O)cc1 (stereo unspecified)	0	-3	10	6	-2	0	/	/
CCc1c(-c2cccc(Br)c2)ncn1Cc1cccc(-c2ccccc2)c1	/	/	/	/	-4	/	/	/
CC(=O)Nc1ccc(C(=O)OCC(=O)Nc2ccc(N3CCOCC3)cc2)cc1	-2	-2	14	6	-1	-3	/	/
C1CCC(C(CC2CCCCN2)C2CCCCC2)CC1 (stereo unspecified)	25	1	-36	14	-3	11*	12*	13
O=C(CCN1N=C(c2ccccc2)CCC1=O)NC1CCCCC1	/	/	/	8	0	0	/	/
COc1cccc(-c2cnc3c(NC=O)cc(-c4ccc(O)c(OC)c4)cn23)c1	/	/	/	-5	2	30*	30*	4
O=C(COC(=O)C1=Cc2ccccc2OC1)NCc1ccc(F)cc1	/	/	/	13	7	-1	/	/
COc1cc(OC)nc(Nc2nc(C(N)Cc3ccc(C(F)(F)F)cc3)cs2)n1 (stereo unspecified)	/	/	/	9	6	29*	7	13
COC1c2ccccc2C(=O)N1Cc1ccc(F)cc1 (stereo unspecified)	0	4	-2	5	-7	1	/	/
COC(=O)[C@@H](NC(=O)O[C@@H]1C(=O)c2ccc(OC)cc2O[C@H]1c1cccc(C(F)(F)F)c1)C(C)C	10	-4	13	/	/	/	/	/
Cc1ccc(S(=O)(=O)N2C[C@H]3C(=O)C[C@@H](c4ccc(Cl)cc4)N(S(=O)(=O)c4ccc(C)cc4)[C@H]3C[C@H]2c2ccccc2)cc1	/	/	/	/	-2	/	/	/
